High-throughput results: PubChem, several laboratories
A selection: hits, their analogues and other compounds. The true share with any hit is near 0.94%.
UCH37 inh: blocks the human deubiquitinase UCH37 | inhibition, % (concentration not given with the values) | purified proteasome/UCH37, Ub-AMC cleavage fluorescence | hit rate 0.33% among 330,000;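 active = mean inhibition over replicate wells above about 20%, limit read from the data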
Target sequence (Q9Y5K5 whole entry, looked up): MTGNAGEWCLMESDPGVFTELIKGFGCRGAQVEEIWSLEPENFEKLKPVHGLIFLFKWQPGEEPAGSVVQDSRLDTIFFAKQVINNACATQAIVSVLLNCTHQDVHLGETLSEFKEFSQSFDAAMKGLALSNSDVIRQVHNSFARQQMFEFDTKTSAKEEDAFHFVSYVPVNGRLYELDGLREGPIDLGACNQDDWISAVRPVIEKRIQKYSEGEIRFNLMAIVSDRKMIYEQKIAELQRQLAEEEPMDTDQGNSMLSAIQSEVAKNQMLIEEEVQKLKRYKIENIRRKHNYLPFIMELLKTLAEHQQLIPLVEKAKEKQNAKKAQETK
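Material: Human UCH37 enzyme supplied as purified proteasome complex | Schedule: 30 min preincubation with enzyme, 25 min cleavage at room temperature | Detection: AMC fluorescence 355/460 nm | Measure: % inhibition of Ub-AMC cleavage fluorescence | Controls: Wells without proteasome as full block, compound-free enzyme plus substrate as uninhibited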
Fh CTSL1 inh: counter-screen for PFM18AAP inhibitors: inhibitors of F. hepatica cathepsin L1 | hit rate 0.49% among 300,000 | recombinant F. hepatica cathepsin L1, Z-Leu-Arg-MCA fluorescence | AID 1906 | inhibition, % at 5.96 µM;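 active = inhibition above the mean of all tested compounds plus 3 SD, set per screening campaign, cut at about 17% in these data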
PKA-R1A act: PKA-R1A complex activation | P00514+P68181 | PKA-R1A dissociation, Cy5-IP20 fluorescence polarization; scaled: DMSO 0%, 113 µM cGMP 100% | activation, % at 11.4 µM | hit rate 0.083% among 340,000 | AID 504707;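 active = percent activation above the mean of all tested compounds plus 3 SD, cut at about 19% in these data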;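 also: higher means more PKAc released from R1A so a rise in polarization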
PKA-R2B act: PKA-R2B complex activation; hit rate 0.079% among 340,000; AID 504700; P22694+P31323; activation, % at 11.4 µM; PKA-R2B holoenzyme dissociation, Cy5-IP20 fluorescence polarization; R2B truncated from residue 108, S112A mutant; 0% DMSO only, 100% 113 µM cGMP;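 active = activation above a cutoff set at the mean over all compounds plus 3 SD, cut at about 18% in these data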;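 also: higher means more holoenzyme dissociation and a rise in polarization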
Target sequence (P31323 whole entry, looked up, other chains not shown, the tested form may be a part): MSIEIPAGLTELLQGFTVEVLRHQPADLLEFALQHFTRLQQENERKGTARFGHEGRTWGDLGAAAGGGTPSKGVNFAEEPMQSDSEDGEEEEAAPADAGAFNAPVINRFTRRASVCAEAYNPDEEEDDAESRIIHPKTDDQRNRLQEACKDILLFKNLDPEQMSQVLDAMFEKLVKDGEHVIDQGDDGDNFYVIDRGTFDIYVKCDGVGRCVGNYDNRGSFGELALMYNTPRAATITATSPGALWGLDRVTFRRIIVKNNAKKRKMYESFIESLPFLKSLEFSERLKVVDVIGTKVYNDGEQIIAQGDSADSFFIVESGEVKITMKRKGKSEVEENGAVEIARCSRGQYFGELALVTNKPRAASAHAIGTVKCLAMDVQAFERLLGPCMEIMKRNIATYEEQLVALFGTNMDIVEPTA
aDG glyco up: increases alpha dystroglycan glycosylation | Pro5-aDG cells, alpha-DG glycosylation AlphaScreen (IIH6); 0% Pro5, 100% B10-LARGE cell signal | hit rate 0.22% among 360,000 | activation, % at 10 µM;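 active = activation of at least 8% versus controls, or a plate z-score of at least 8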;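 also: Pro5 are CHO cells carrying HIG-tagged alpha-DG that lacks glycosylation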
R2B FP artifact: FP assay interference, PKA-R2B counter-screen; shares compounds with PKA-R2B act; FP artifact counterscreen, fluorescence polarization; activation, % at 11.4 µM; hit rate 6% among 270; in the data active = activation above about 20%;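 also: Cy5 labelled IP20 peptide probe with compound but no PKA protein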
PKA-R2B confirm: PKA-R2B complex activation, confirmation. shares compounds with PKA-R2B act. fluorescence polarization. activation, % at 11.4 µM. hit rate 9% among 270. AID 504797; in the data active = activation above about 19%
Target sequence (P31323 whole entry, looked up): as the sequence (P31323 whole entry, looked up, other chains not shown, the tested form may be a part) above
R1A FP artifact: FP assay interference, PKA-R1A counter-screen. shares compounds with PKA-R1A act. Cy5-IP20 peptide alone, fluorescence polarization artifact counterscreen. activation, % at 11.4 µM. hit rate 7% among 280;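 active = mean activation over triplicate runs exceeds the adjusted cutoff derived for the parent primary screen, cut at about 19% in these data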;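 also: no PKA protein present so any polarization rise reflects compound interference; higher means stronger polarization artifact and likely false positive in parent screen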
PKA-R1A act conf: PKA-R1A complex activation, confirmation; shares compounds with PKA-R1A act; Cy5-IP20 fluorescence polarization, PKA-R1A holoenzyme dissociation; activation, % at 11.4 µM; hit rate 9% among 280; AID 504800;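 active = mean activation over replicate wells exceeds the adjusted hit threshold taken from the earlier primary screen, cut at about 20% in these data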
UCH37 reconfirm: reconfirmed inhibitor of human deubiquitinase UCH37 | AID 624100 | Proteasome-bound UCH37, Ub-AMC cleavage fluorescence | shares compounds with UCH37 inh | hit rate 27% among 480 | inhibition, % at 20 µM;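 active = average inhibition over replicates above about 50%, so the earlier screening hit is confirmed, limit read from the data; inactive = the rest, counted as false positives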;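 also: based on cleavage rate fitted by regression over a 30 min kinetic read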
aDG conf: alpha-DG glycosylation activation, confirmation | shares compounds with aDG glyco up | activation, % at 10 µM (by protocol) | Pro5-aDG cells, IIH6 AlphaLISA; scaled to LARGE-overexpressing B10 cells as 100% | hit rate 17% among 600;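 active = activation of at least 7% in one or more replicates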;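 also: cells exposed to compound for two days before detection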
Large screens that a line does not name were inactive (follow-up assays come after a bar, where shown).

Fc1ccc(-c2nc(-c3cccs3)[nH]c2-c2ccc(F)cc2)cc1	none
CC(=NNC(=S)NCc1ccccc1)c1ccc(C)o1	none (no result: Fh CTSL1 inh, PKA-R1A act, PKA-R2B act, aDG glyco up)
Cc1cc(=O)n2[nH]c(NCc3c(F)cccc3Cl)nc2n1	PKA-R1A act 60, PKA-R2B act 72 | R2B FP artifact 103 | PKA-R2B confirm 93 | R1A FP artifact 103 | PKA-R1A act conf 100
C=CC[C@H](CC(=O)NCCO)C(=O)N[C@@H](COC(=O)[C@@H](CC=C)CC(=O)OC(C)(C)C)Cc1c[nH]c2ccccc12	none (no result: Fh CTSL1 inh)
CCOc1cc(CNC(=O)CN2C(=O)c3ccccc3S2(=O)=O)ccc1OC	PKA-R1A act 19 | R1A FP artifact inactive | PKA-R1A act conf inactive
CC1CCCN(CCC(=O)c2ccc(Br)cc2)C1 (centres undefined)	PKA-R1A act 19 | R1A FP artifact inactive | PKA-R1A act conf inactive
COc1ccc2[nH]c(=O)c(CN(C(=O)c3ccccn3)c3ccccc3)cc2c1	PKA-R1A act 20 | R1A FP artifact inactive | PKA-R1A act conf inactive
O=C(Cc1ccccc1)ON=C1CCCc2ccccc21	none (no result: Fh CTSL1 inh, PKA-R1A act, PKA-R2B act, aDG glyco up)
COc1ccc(Cn2ccnc2)cc1Br	PKA-R1A act 20 | R1A FP artifact inactive | PKA-R1A act conf inactive
CCOC(=O)N1CCN(C(=O)COc2ccc3c(c2)C(=O)CC(C)(C)O3)CC1	none
COCc1cc(C)nc(OCC(=O)NN=Cc2ccco2)c1C#N	none (no result: Fh CTSL1 inh, PKA-R1A act, PKA-R2B act, aDG glyco up)
O=C(O)c1cccc(NC2=C(Cl)C(=O)c3ccccc3C2=O)c1	UCH37 inh 46, PKA-R2B act 22 (no result: Fh CTSL1 inh) | R2B FP artifact inactive | PKA-R2B confirm inactive | UCH37 reconfirm inactive
Oc1ccc2ccccc2c1/C=N/n1cnnc1	PKA-R1A act 19 (no result: UCH37 inh) | R1A FP artifact inactive | PKA-R1A act conf inactive
COc1cc(NC(=O)c2cc(-c3ccco3)on2)cc(OC)c1OC	PKA-R1A act 19 | R1A FP artifact inactive | PKA-R1A act conf inactive
CC(=NNC(=O)CN(c1ccccc1)S(=O)(=O)c1ccccc1)c1ccccc1O	none (no result: Fh CTSL1 inh, PKA-R1A act, PKA-R2B act, aDG glyco up)
Fc1ccccc1N1CCN(C2CCN(Cc3c[nH]c4ccccc34)CC2)CC1	PKA-R1A act 19 | R1A FP artifact inactive | PKA-R1A act conf inactive
Cc1cc(C)c[n+](C2=C([O-])c3ccccc3C(=O)/C2=N\S(=O)(=O)c2cccs2)c1	UCH37 inh 27 | UCH37 reconfirm inactive
Cc1ccc(-c2ccc(C=Nn3cnnc3)o2)cc1	none (no result: Fh CTSL1 inh, PKA-R1A act, PKA-R2B act, aDG glyco up)
CCOc1ccc(-c2cc(C(=O)NN=Cc3ccc(O)cc3)c3ccccc3n2)cc1	none (no result: Fh CTSL1 inh, PKA-R1A act, PKA-R2B act, aDG glyco up)
O=C(O)C1CCC(N2C(=O)c3cccc([N+](=O)[O-])c3C2=O)CC1 (centres undefined)	PKA-R1A act 19 | R1A FP artifact inactive | PKA-R1A act conf inactive
O=[N+]([O-])c1ccc(Cl)c(C=Nn2c(-c3cccnc3)n[nH]c2=S)c1	none (no result: Fh CTSL1 inh, PKA-R1A act, PKA-R2B act, aDG glyco up)
O=C(NN=Cc1cn(-c2ccccc2)nc1-c1ccccc1)c1ccc(Br)o1	none (no result: Fh CTSL1 inh, PKA-R1A act, PKA-R2B act, aDG glyco up)
CC1=C/C(=C(/c2cc(C)c(O)c(Br)c2)c2ccccc2S(=O)(=O)O)C=C(Br)C1=O	PKA-R1A act 35, PKA-R2B act 28 | R2B FP artifact 51 | PKA-R2B confirm 46 | R1A FP artifact 51 | PKA-R1A act conf 49
CC(=NNC(=O)COc1ccc2ccccc2c1)c1cccs1	none (no result: Fh CTSL1 inh, PKA-R1A act, PKA-R2B act, aDG glyco up)
COc1cc(C=Nn2cnnc2)ccc1OCc1ccc(C)cc1	none (no result: Fh CTSL1 inh, PKA-R1A act, PKA-R2B act, aDG glyco up)
O=C(NCc1ccco1)c1cccc2c1C(=O)c1ccc(N3CCC(N4CCCCC4)CC3)cc1S2(=O)=O	PKA-R1A act 20 (no result: UCH37 inh, Fh CTSL1 inh) | R1A FP artifact inactive | PKA-R1A act conf inactive
CCOC(=O)N1CCC(NC(=O)CCC(=O)N2CCOc3ccc(Cl)cc32)CC1	PKA-R1A act 21 | R1A FP artifact inactive | PKA-R1A act conf inactive
COc1ccc(S(=O)(=O)Nc2c(C)cccc2C)cc1-n1cnnn1	PKA-R1A act 19 | R1A FP artifact inactive | PKA-R1A act conf inactive
Cc1cc(Br)c(NC(=O)CN2C(=O)NC3(CCOc4ccccc43)C2=O)c(Br)c1 (centres undefined)	PKA-R1A act 20 (no result: UCH37 inh, Fh CTSL1 inh) | R1A FP artifact inactive | PKA-R1A act conf inactive
CCN(CC)c1ccc(C(=C2C=CC(=[N+](CC)CC)C=C2)c2ccc(S(=O)(=O)O)cc2S(=O)(=O)[O-])cc1	PKA-R1A act 34, PKA-R2B act 39 (no result: Fh CTSL1 inh) | R2B FP artifact 49 | PKA-R2B confirm 48 | R1A FP artifact 49 | PKA-R1A act conf 52
Cc1cc(C)n(-c2nnc(C)n2N=Cc2cc(Br)ccc2OCc2ccccc2)n1	none (no result: Fh CTSL1 inh, PKA-R1A act, PKA-R2B act, aDG glyco up)
N#Cc1ccc(NC(=O)COC(=O)C2CCC2)cc1	none (no result: UCH37 inh, Fh CTSL1 inh)
Cc1ccc(C)c(OCC(=O)Nc2c(C)n(C)n(-c3ccccc3)c2=O)c1	none (no result: Fh CTSL1 inh)
COc1ccc(C=NNc2nc(C(=O)O)cs2)cc1	none (no result: Fh CTSL1 inh, PKA-R1A act, PKA-R2B act, aDG glyco up)
O=C(O)c1cccc(CN2C(=O)S/C(=C/c3ccccc3[N+](=O)[O-])C2=O)c1	UCH37 inh 80 | UCH37 reconfirm inactive
CC(NC(=O)Cc1ccccc1)c1ccccc1 (centres undefined)	PKA-R1A act 19 | R1A FP artifact inactive | PKA-R1A act conf inactive
O=C(C1=C(O)C(=O)N(Cc2ccco2)C1c1cccc(O)c1)c1ccco1 (centres undefined)	PKA-R1A act 20 | R1A FP artifact inactive | PKA-R1A act conf inactive
C[C@]12CCC3c4ccc(O)cc4CCC3C1CCC2=NN (some centres undefined)	none (no result: Fh CTSL1 inh, PKA-R1A act, PKA-R2B act, aDG glyco up)
CN(C)c1ccc(C(=O)OCC(=O)Nc2ccc(S(N)(=O)=O)cc2)cc1	PKA-R1A act 46, PKA-R2B act 48, aDG glyco up 6.0 | R2B FP artifact 58 | PKA-R2B confirm 59 | R1A FP artifact 58 | PKA-R1A act conf 63 | aDG conf inactive
CC(C)C(=O)Nc1c2c(nc3c1CCC3)CCCC2	PKA-R1A act 24 | R1A FP artifact inactive | PKA-R1A act conf inactive
COC(=O)/C=C1\S/C(=N/NC(=O)c2ccc(OC)cc2)NC1=O	none
CCCCOc1ccc(C=NNc2cc(N3CCOCC3)nc(C)n2)cc1	none (no result: Fh CTSL1 inh, PKA-R1A act, PKA-R2B act, aDG glyco up)
C1CN(c2nc(N3CCOCC3)nc(N3CCOCC3)n2)CCO1	none (no result: PKA-R1A act, PKA-R2B act, aDG glyco up)
